Data on six compounds can be found in ChEMBL document CHEMBL1135936, “6-[2-(Phosphonomethoxy)alkoxy]pyrimidines with antiviral activity” (J Med Chem, 2002).

Each structure is given as a SMILES string. In brackets after ≈: the same amount, converted by molar mass. Where only a bound is given, the exact number is not on record here.

Experiment [1] concerns E6SM. Nature of the experiment: Inhibition of thymidine kinase deficient Herpes simplex virus-1 VMW 1837 strain induced cytopathicity in E6SM cell line. It is filed as functional, cell-based. Particulars: Homo sapiens. Summed up: (§1)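 Inhibition of virus-induced cytopathicity in confluent cell cultures in 96-well plates inoculated with 100 CCID50 of virus; 1 CCID50 is the virus dose infecting 50% of cultures. EC50 is based on reduction of cytopathicity.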

Experiment [2] relates to HEL. Nature of the experiment: Inhibition of Varicella-Zoster virus (VZV) YS strain induced cytopathicity in HEL cell line. The format is functional, cell-based. Particulars: Homo sapiens. Summed up:
as §1

Experiment [3] relates to Moloney murine sarcoma virus. The experiment can be described thus: Inhibition of moloney sarcoma virus (MSV) induced cytopathicity in C3H/3T3 embryo fibroblast cells. The format is functional, organism-based. The method in brief:
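C3H/3T3 murine embryo fibroblasts were seeded in 48-well plates and infected 24 h later with 80 focus-forming units of MSV. MSV stock was prepared from tumours in NMRI mice. Virus adsorbed for 10-120 min at 37 °C, then fresh medium with compound dilutions was added. Transformation was examined microscopically after 6 days.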

The subject of experiment [4] is Human alphaherpesvirus 3. Nature of the experiment: Inhibition of Thymidine kinase deficient (TK-) Varicella-Zoster virus (VZV) 07/1 strain induced cytopathicity n HEL cell line. It is filed as functional, organism-based. Particulars: Human alphaherpesvirus 3, tk-07, HEL. Summed up:
as §1

Experiment [5] has as its system HEL. The experiment can be described thus: Inhibition of Varicella-Zoster virus (VZV) OKA strain induced cytopathicity in HEL cell line. The format is functional, cell-based. Particulars: Homo sapiens. The method in brief: as §1
The subject of experiment [6] is L929. Nature of the experiment: (§2) In vitro cytotoxicity against murine L929 cells. It is filed as functional, Mus musculus. Details: concentration or dose not given beside the values. Summed up: (§3)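 Cells were grown for 72 h at a constant compound concentration of 10 µM, then counted. Growth inhibition is given relative to cell counts in control cultures grown in medium without compound. Lines: mouse L1210 and L929, human HeLaS3 and CCRF-CEM.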

For experiment [7], the system named is CCRF-CEM. Nature of the experiment: Inhibition of Human immunodeficiency virus (HIV) -1 III B strain induced cytopathicity in CEM cell line. The format is functional, cell-based. Summed up: (§4)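 CEM cells were infected with 100 CCID50 per mL of HIV-1 (IIIB) or HIV-2 (ROD). Cells were seeded into wells containing dilutions of compound and incubated 4 days at 37 °C. CEM giant cell formation was then examined microscopically.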

Experiment [8] concerns L1210. The experiment can be described thus: (§5) In vitro cytotoxicity against L1210 mouse leukemia cells. Details: concentration or dose not given beside the values. It is filed as functional. Summed up: as §3
The subject of experiment [9] is E6SM. Nature of the experiment: Inhibition of Herpes simplex virus-1, KOS strain induced cytopathicity in E6SM cell line. It is filed as functional, cell-based. The conditions noted are these: Homo sapiens. The method in brief:
as §1

The test system of experiment [10] is CCRF-CEM. Nature of the experiment: In vitro cytotoxicity against CCRF-CEM lymphoblastoid cells. It is filed as functional, Homo sapiens. Summed up:
as §3

In experiment [11] the test system is CCRF-CEM. Nature of the experiment: Inhibition of Human immunodeficiency virus (HIV)-2 ROD strain induced cytopathicity in CEM cell line. The format is functional, cell-based. The method in brief:
as §4

The test system of experiment [12] is HEL. The experiment can be described thus: Inhibition of Thymidine kinase deficient (TK-) Varicella-Zoster virus (VZV) YS/R strain induced cytopathicity in HEL cell line. It is filed as functional, cell-based. Particulars: Homo sapiens. Summed up: as §1
The test system of experiment [13] is HeLa. Nature of the experiment: (§6) In vitro cytotoxicity against human cervix carcinoma HeLa S3 cells. It is filed as functional. On the set-up: concentration or dose not given beside the values. Summed up:
as §3

In experiment [14] the test system is E6SM. The experiment can be described thus: Inhibition of Herpes simplex virus-2 (G strain) induced cytopathicity in E6SM cell line. It is filed as functional, cell-based. The conditions noted are these: Homo sapiens. Summed up:
as §1

For experiment [15], the system named is HEL. Nature of the experiment: Inhibitory activity against HEL cell proliferation. The conditions noted are these: Homo sapiens. The format is functional, cell-based.
Experiment [16] has as its system L1210. Nature of the experiment: Inhibitory activity against L1210 cells. It is filed as functional, cell-based. Particulars: Mus musculus. Summed up: (§7)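 CCRF-CEM, L1210 and L929 cells were grown with compound for 72 h and then counted. Cell growth inhibition is expressed relative to untreated control cultures, and IC50 is given in µM.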
The subject of experiment [17] is L929. Nature of the experiment: Inhibitory activity against L929 cells. The conditions noted are these: Mus musculus. The format is functional, cell-based. Summed up: as §7
Experiment [18] concerns CCRF-CEM. Nature of the experiment: (§8) In vitro cytotoxicity against CCRF-CEM T lymphoblastoid cells. The format is functional, Homo sapiens. Details: concentration or dose not given beside the values. The method in brief: as §3
In experiment [19] the test system is CCRF-CEM. The experiment can be described thus: Inhibitory activity against CCRF-CEM cells. The conditions noted are these: Homo sapiens. It is filed as functional, cell-based. The method in brief: as §7
Experiment [20] concerns unidentified adenovirus. The experiment can be described thus: In vitro antiadenovirus activity. The format is functional, organism-based. The method in brief:
(§9)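 HEL fibroblasts, confluent, infected on day 0 with 100 CCID50 of human adenovirus type 2 or type 3. After 2 h adsorption at 37 °C, virus was removed and replaced by serial compound dilutions. Cytopathic effect was scored microscopically on day 7-10 p.i. to derive EC50 and minimum cytotoxic concentration.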

The subject of experiment [21] is L929. Described as §2. It is filed as functional, Mus musculus. Summed up: as §3
Experiment [22] has as its system HeLa. Described as §6. It is filed as functional. Summed up: as §3
Experiment [23] relates to L1210. Described as §5. It is filed as functional. The method in brief:
as §3

Experiment [24] has as its system CCRF-CEM. The description is as §8. It is filed as functional, Homo sapiens. Summed up:
as §3

Experiment [25] deals with unidentified adenovirus. Nature of the experiment: Effective concentration for the inhibition of adenovirus. The format is functional, organism-based. The method in brief: as §9

Take `Nc1cc(OCCOCP(=O)(O)O)ncn1`: the EC50 in experiment [1] was more than 16 µg/mL; in [2] it was more than 50 µg/mL; in experiment [3] it was 13 µg/mL (≈ 52.2 µM); in experiment [4], more than 50 µg/mL; in [5], more than 50 µg/mL; in [7], more than 100 µg/mL. For the same compound, the concentration giving a half-maximal response (EC50) in [9] is more than 16 µg/mL; in [11] it was more than 100 µg/mL; in [12] it was more than 50 µg/mL; in experiment [14], more than 16 µg/mL. Besides, the Control was determined as 84% in experiment [6], 81% in experiment [8], 95% in experiment [10] and 86% in [13].

Turning to `Nc1cc(OCCOCP(=O)(O)O)nc(N)n1`, the EC50 in experiment [1] came to 9.6 µg/mL (≈ 36.3 µM); in experiment [2], 1.1 µg/mL (≈ 4.16 µM); in experiment [3] it was 0.04 µg/mL (≈ 0.151 µM); in experiment [4], 2.5 µg/mL (≈ 9.46 µM); in experiment [5], 1.2 µg/mL (≈ 4.54 µM); in experiment [7], 0.8 µg/mL (≈ 3.03 µM). Moreover, the EC50 worked out at 6.5 µg/mL (≈ 24.6 µM) in [9], 0.43 µg/mL (≈ 1.63 µM) in [11], 1.6 µg/mL (≈ 6.06 µM) in [12] and 24 µg/mL (≈ 90.8 µM) in experiment [14]. Moreover, the IC50 in [15] came to 50 µg/mL (≈ 189 µM); in experiment [16], 25 µM; in experiment [17], 25 µM; in experiment [19], 12.4 µM. The Control stood at 61% in experiment [6], 62% in [8], 63% in experiment [18] and 89% in experiment [13].

As for `Nc1cc(SCCOCP(=O)(O)O)nc(N)n1`, the EC50 in experiment [1] was 48 µg/mL (≈ 171 µM); in experiment [2], 7 µg/mL (≈ 25 µM); in [3] it was 1.7 µg/mL (≈ 6.07 µM); in experiment [4], 20 µg/mL (≈ 71.4 µM); in experiment [20], 78 µg/mL (≈ 278 µM); in experiment [15] it was 50 µg/mL (≈ 178 µM). Further, the EC50 was 7.5 µg/mL (≈ 26.8 µM) in experiment [5]; 5.5 µg/mL (≈ 19.6 µM) in [7]; 29 µg/mL (≈ 103 µM) in experiment [9]; 3 µg/mL (≈ 10.7 µM) in [11]; 15 µg/mL (≈ 53.5 µM) in experiment [12]; not below 80 µg/mL in experiment [14]. The Control in experiment [6] turned out to be 88%; in [8], 83%; in experiment [18], 89%; in experiment [13], 98%.

With `Nc1nc(NC2CC2)cc(OCCOCP(=O)(O)O)n1`, the EC50 in experiment [1] was 240 µg/mL (≈ 789 µM); in experiment [2] it was more than 50 µg/mL; in [3] it was more than 40 µg/mL; in [4], more than 50 µg/mL; in experiment [5], more than 20 µg/mL; in experiment [7] it was more than 100 µg/mL. For the same compound, the EC50 in experiment [9] is 240 µg/mL (≈ 789 µM); in experiment [11] it was more than 100 µg/mL; in experiment [12] it was more than 50 µg/mL; in experiment [14], more than 80 µg/mL. The Control in [21] is listed as 93%; in [22] it was 88%; in [23], 71%; in [24], 87%.

On to `Nc1nc(N)c2ncn(CCOCP(=O)(O)O)c2n1` [PMEDAP], for which the midpoint of the response in experiment [25], the EC50, lay at 47 µg/mL (≈ 163 µM).

In experiment [25], `Nc1ncnc2c1ncn2C[C@@H](CO)OCP(=O)(O)O` displayed an EC50 of 0.24 µg/mL (≈ 0.792 µM).
